This is an account of results in ChEMBL document CHEMBL1212762, “In vivo activity of ceftobiprole in murine skin infections due to Staphylococcus aureus and Pseudomonas aeruginosa” (Antimicrob Agents Chemother, 2010).

Molecules are shown by their SMILES.

Data set [1] relates to Plasma. In words: fCmax in immunocompetent SKH1 mouse plasma at 50 mg/kg, sc. The class given is ADME, organism-based. Set-up: dose 50 mg/kg, route subcutaneous. The following applies: in vivo. The gist of the method: (§1)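 Female SKH1 hairless mice, immunocompetent or cyclophosphamide-neutropenic, infected s.c. with MRSA OC 8525 or P. aeruginosa OC 4354 on the Cytodex beads (left flank), sterile beads on the right. Single dose 24 h later: s.c. at the nape, or linezolid 50 mg/kg oral. Plasma and skin (DMSO homogenate) sampled over time, HPLC with diode array.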

The subject of data set [2] is Staphylococcus aureus. Briefly: Antimicrobial activity against methicillin-resistant Staphylococcus aureus OC 8525 infected in SKH1 mouse assessed as log change in bacterial colony forming unit per gram of skin tissue at 25 mg/kg/day, sc (reference value: 0.8 deltalog CFU). In kind it is functional. The following applies: route subcutaneous.
Data set [3] has as its system Staphylococcus aureus. In words: Antimicrobial activity against methicillin-resistant Staphylococcus aureus OC 8525 infected in SKH1 mouse assessed as log change in bacterial colony forming unit per gram of skin tissue at 100 mg/kg/day, sc (reference value: 0.8 deltalog CFU). The class given is functional. The following applies: route subcutaneous. The gist of the method:
(§2)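 Female hairless immunocompetent SKH1 mice were anaesthetised and injected s.c. with 0.2 ml Cytodex bead inoculum (0.1% vol/vol beads in BHI; 6.7–7.0 log10 CFU/mouse): MSSA OC 4172 in the left flank, MRSA OC 8525 in the right. Drug was given at 1, 3, 25 and 27 h post-infection. At 48 h, flank lesions were excised, weighed and homogenised in saline, then plated on TSA (18 h, 37°C). The value is Δlog CFU/g versus the inoculum, from 5 mice/dose, run twice and pooled.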

For data set [4], the system named is Staphylococcus aureus. Briefly: Antimicrobial activity against methicillin-susceptible Staphylococcus aureus Smith OC 4172 infected in SKH1 mouse assessed as log change in bacterial colony forming unit per gram of skin tissue at 1.6 mg/kg/day, sc (reference value: 1.6 deltalog CFU). To be noted: route subcutaneous. In kind it is functional.
Data set [5] is described as follows: fT>MIC in Pseudomonas aeruginosa OC 4351 infected sc dosed SKH1 mouse at 50 mg/kg, sc administered twice at 1 and 3 hrs after infection. The class given is functional. The following applies: route subcutaneous.
Data set [6] is described as follows: Tmax in immunocompetent SKH1 mouse plasma at 50 mg/kg, sc. In kind it is ADME, organism-based. Also noted: dose 50 mg/kg, route subcutaneous. The gist of the method:
as §1

Data set [7] can be described thus: fT>MIC in Pseudomonas aeruginosa OC 4354 infected sc dosed SKH1 mouse administered in 24 hrs dosing interval. The class given is functional. The gist of the method:
(§3)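 Plasma levels came from female hairless SKH1 mice given single s.c. doses at the nape 24 h after flank s.c. infection with Cytodex beads. S. aureus work used immunocompetent mice. P. aeruginosa work used mice made neutropenic with cyclophosphamide i.p., 150 mg/kg at day −5 and 100 mg/kg at day −1. Drug assayed by HPLC with diode-array detection. Noncompartmental analysis.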

The nature of data set [8]: fT>MIC in Staphylococcus aureus Smith OC 4172 infected sc dosed SKH1 mouse at 50 mg/kg, sc administered twice at 1 and 3 hrs after infection. The class given is functional. To be noted: route subcutaneous.
Data set [9] deals with Staphylococcus aureus. Briefly: Antimicrobial activity against methicillin-resistant Staphylococcus aureus OC 8525 infected in SKH1 mouse assessed as log change in bacterial colony forming unit per gram of skin tissue at 6.2 mg/kg/day, sc (reference value: 0.8 deltalog CFU). In kind it is functional. The following applies: route subcutaneous. The gist of the method:
as §2

For data set [10], the system named is Staphylococcus aureus. In words: Antimicrobial activity against methicillin-resistant Staphylococcus aureus OC 8525 infected in SKH1 mouse assessed as log change in bacterial colony forming unit per gram of skin tissue at 1.6 mg/kg/day, sc (reference value: 0.8 deltalog CFU). The following applies: route subcutaneous. In kind it is functional. The gist of the method: as §2

The nature of data set [11]: fT>MIC in Pseudomonas aeruginosa OC 4354 infected sc dosed SKH1 mouse at 50 mg/kg, sc administered twice at 1 and 3 hrs after infection. In kind it is functional. To be noted: route subcutaneous.
Data set [12] concerns Staphylococcus aureus. In words: Antimicrobial activity against methicillin-susceptible Staphylococcus aureus Smith OC 4172 infected in SKH1 mouse assessed as log change in bacterial colony forming unit per gram of skin tissue at 100 mg/kg/day, sc (reference value: 1.6 deltalog CFU). The class given is functional. To be noted: route subcutaneous.
Data set [13] can be described thus: Protein binding in mouse plasma. The class given is ADME, cell-free. To be noted: read-out: PPB (converted).
A short description of data set [14]: fT>MIC in Staphylococcus aureus OC 4172 infected sc dosed SKH1 mouse administered in 24 hrs dosing interval. The class given is functional. The gist of the method: as §3
The test system of data set [15] is Staphylococcus aureus. Briefly: Antimicrobial activity against methicillin-susceptible Staphylococcus aureus OC 4172 assessed as inhibition of growth by broth microdilution method. The class given is functional. (In general: Broth dilution looks for growth in wells or tubes with falling amounts of substance.)
Data set [16] has as its system Staphylococcus aureus. Briefly: Antimicrobial activity against methicillin-susceptible Staphylococcus aureus Smith OC 4172 infected in SKH1 mouse assessed as log change in bacterial colony forming unit per gram of skin tissue at 6.2 mg/kg/day, sc (reference value: 1.6 deltalog CFU). In kind it is functional. To be noted: route subcutaneous.
Data set [17] can be described thus: fT>MIC in Staphylococcus aureus OC 8525 infected sc dosed SKH1 mouse at 50 mg/kg, sc administered twice at 1 and 3 hrs after infection. In kind it is functional. To be noted: route subcutaneous.
Data set [18] has as its system Staphylococcus aureus. Briefly: Antimicrobial activity against methicillin-resistant Staphylococcus aureus OC 8525 assessed as inhibition of growth by broth microdilution method. The class given is functional.
The subject of data set [19] is Staphylococcus aureus. Briefly: Antimicrobial activity against methicillin-susceptible Staphylococcus aureus Smith OC 4172 infected in SKH1 mouse assessed as log change in bacterial colony forming unit per gram of skin tissue at 25 mg/kg/day, sc (reference value: 1.6 deltalog CFU). In kind it is functional. The following applies: route subcutaneous. The gist of the method:
as §2

A short description of data set [20]: fT>MIC in Staphylococcus aureus OC 8525 infected sc dosed SKH1 mouse administered in 24 hrs dosing interval. In kind it is functional. The gist of the method: as §3
Data set [21] can be described thus: fT>MIC in Pseudomonas aeruginosa OC 4351 infected sc dosed SKH1 mouse administered in 24 hrs dosing interval. In kind it is functional.
In data set [22] the test system is Plasma. In words: fAUC (0-infinity) in immunocompetent SKH1 mouse plasma at 50 mg/kg, sc. In kind it is ADME, organism-based. Set-up: dose 50 mg/kg, route subcutaneous. The following applies: in vivo. The gist of the method: as §1

As to `Cc1nnc(SCC2=C(C(=O)O)N3C(=O)[C@@H](NC(=O)Cn4cnnn4)[C@H]3SC2)s1` [CEFAZOLIN], the fCmax in the data set with Plasma [1] was determined as 19 µg/mL. Besides, the deltalog10CFU is listed as -1.3 in the data set with Staphylococcus aureus [2]; -0.3 in the data set with Staphylococcus aureus [3]; -0.6 in the data set on Staphylococcus aureus [4]; -1.2 in the data set with Staphylococcus aureus [9]; 0.6 in the data set on Staphylococcus aureus [10]; -1.7 with Staphylococcus aureus [12]. Further, the deltalog10CFU in the data set with Staphylococcus aureus [16] was 1.6; in the data set on Staphylococcus aureus [19], -2. Further, the “fT>MIC” value came to 1.5 h in [5]; 3.3% in data set [7]; 2.4 h in data set [8]; 0.8 h in data set [11]; 10.2% in data set [14]; 0.3 h in data set [17]. For the same molecule, the entries for the “fT>MIC” value in [20] and in data set [21] were 1.3% and 6.4%, respectively. The time of peak concentration (Tmax) in [6] is 7.5 min. In addition, the fraction unbound in [13] was 0.19. The MIC in the data set on Staphylococcus aureus [15] came out at 0.5 µg/mL; in the data set on Staphylococcus aureus [18], 16 µg/mL. Moreover, the fAUC in the data set on Plasma [22] stood at 565 µg·min/mL.

A word on the Tmax: it is the time from dosing to the highest level. As a reminder, the MIC is the smallest concentration in the dilution series that meets the test's criterion for growth inhibition.
